Reference: ChEMBL document CHEMBL1123382, “Potential tumor- or organ-imaging agents. 27. Polyiodinated 1,3-disubstituted and 1,2,3-trisubstituted triacylglycerols” (J Med Chem, 1986)
Several values for one entry are separate records, joined by “and”; a condition that tells them apart may be missing. Equal values may be shown once.

Assays:
Rattus norvegicus [1] = test: (§1) Biodistribution in Rat liver after 30 minutes of iv administration; per g of tissue; type: ADME, organism-based; settings: in vivo, 0.5 h
Procedure, shortened: (§2)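 125I-labeled compound solubilized in normal saline with Tween-20 and given iv to rats, about 5-30 μCi (9-83 μg) per animal. Three to five rats per time point. Rats killed by exsanguination under ether anesthesia at 5 min, 30 min or 24 h. Organs minced, blotted free of blood and counted for radioiodine. Lines with "per g" are % administered dose per gram ± SEM.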

Rattus norvegicus [2] = test: Biodistribution in Rat lung after 24 hours of iv administration; per g of tissue; type: ADME, organism-based; settings: in vivo; procedure, shortened: as §2
Rattus norvegicus [3] = test: Biodistribution in Rat lung after 30 minutes of iv administration; per g of tissue; type: ADME, organism-based; settings: in vivo, 0.5 h; procedure, shortened: as §2
Rattus norvegicus [4] = test: Biodistribution in Rat lung after 5 minutes of iv administration; per g of tissue; type: ADME, organism-based; settings: in vivo; procedure, shortened: as §2
Rattus norvegicus [5] = test: Biodistribution in Rat blood after 24 hours of iv administration; per g of tissue; type: ADME, organism-based; settings: in vivo; procedure, shortened: as §2
Rattus norvegicus [6] = test: Biodistribution in Rat blood after 5 minutes of iv administration; per g of tissue; type: ADME, organism-based; settings: in vivo; procedure, shortened: as §2
Rattus norvegicus [7] = test: Biodistribution in Rat heart after 24 hours of iv administration; per g of tissue; type: ADME, organism-based; settings: in vivo; procedure, shortened: as §2
Rattus norvegicus [8] = test: Biodistribution in Rat heart after 30 minutes of iv administration; per g of tissue; type: ADME, organism-based; settings: in vivo, 0.5 h; procedure, shortened: as §2
Rattus norvegicus [9] = test: Biodistribution in Rat heart after 5 minutes of iv administration; per g of tissue; type: ADME, organism-based; settings: in vivo; procedure, shortened: as §2
Rattus norvegicus [10] = test: Biodistribution in Rat liver after 24 hours of iv administration; per g of tissue; type: ADME, organism-based; settings: in vivo; procedure, shortened: as §2
Rattus norvegicus [11] = test: as §1; type: ADME, organism-based; settings: in vivo, 0.5 h; procedure, shortened: as §2; remark: listed apart in the source
Rattus norvegicus [12] = test: Compound was evaluated for the lipid soluble radioactivity extracted from rat plasma at 24 hr after intravenous administration.; type: functional
Procedure, shortened: (§3)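 Liver and plasma taken 0.5 or 24 h after iv dosing of 125I-labeled compound in rats (n = 3-5). Extracted by a modified Folch procedure; value is % lipid (CHCl3/MeOH)-extractable radioactivity ± SEM. Extracts run on TLC in hexane/ethyl acetate 5:2 against unlabeled standard, then 1-cm strips counted to give % parent compound.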

Rattus norvegicus [13] = test: Compound was evaluated for the lipid soluble radioactivity extracted from rat liver at 0.5 hr after intravenous administration.; type: functional; procedure, shortened: as §3
Rattus norvegicus [14] = test: Compound was evaluated for the lipid soluble radioactivity extracted from rat liver at 24 hr after intravenous administration.; type: functional; procedure, shortened: as §3
Rattus norvegicus [15] = test: Compound was evaluated for the lipid soluble radioactivity extracted from rat plasma at 0.5 hr after intravenous administration.; type: functional; procedure, shortened: as §3
Rattus norvegicus [16] = test: Liver radioactivity after iv administration of compound (24 h) in rats; type: functional, organism-based
Procedure, shortened: (§4)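 Rats (3-5 per time point) dosed iv with about 5-30 μCi (9-83 μg) of 125I-labeled compound in saline containing Tween-20. Killed by exsanguination under ether at 5 min, 30 min or 24 h. Liver removed, minced, blotted and counted. Values are % administered dose per organ, based on each animal's actual liver weight, ± SEM.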

Rattus norvegicus [17] = test: Liver radioactivity after iv administration of compound (30 min) in rats; type: functional, organism-based; procedure, shortened: as §4
Rattus norvegicus [18] = test: Liver radioactivity after iv administration of compound (5 min) in rats; type: functional, organism-based; procedure, shortened: as §4
Rattus norvegicus [19] = test: Compound (125I labeled) was evaluated for the total radioactivity in albumin 5 min after intravenous administration.; type: functional; design: concentration or dose not given beside the values
Procedure, shortened: (§5)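 Rat plasma taken 5 or 30 min after iv dosing of 125I-labeled compound (saline/Tween-20) and run on polyacrylamide gel electrophoresis. Gels sectioned and each section gamma-counted. Radioactivity in each band (stacking gel, lipoproteins, albumin, below-albumin) is given as % of total radioactivity applied to the gel.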

Rattus norvegicus [20] = test: Evaluated for the total radioactivity in below albumin at 30 min after intravenous administration.; type: functional; procedure, shortened: as §5
Rattus norvegicus [21] = test: Compound (125I labeled) was evaluated for the total radioactivity in high-density lipoprotein 5 min after intravenous administration.; type: functional; procedure, shortened: as §5
Rattus norvegicus [22] = test: Compound (125I labeled) was evaluated for the total radioactivity in high-density lipoprotein, at 30 min after intravenous administration.; type: functional; procedure, shortened: as §5
Rattus norvegicus [23] = test: Compound (125I labeled) was evaluated for the total radioactivity in low-density lipoprotein 5 min after intravenous administration.; type: functional; design: concentration or dose not given beside the values; procedure, shortened: as §5
Rattus norvegicus [24] = test: Compound (125I labeled) was evaluated for the total radioactivity in low-density lipoprotein, at 30 min after intravenous administration.; type: functional; procedure, shortened: as §5
Rattus norvegicus [25] = test: Compound (125I labeled) was evaluated for the total radioactivity in stacking gel 5 min after intravenous administration.; type: functional; procedure, shortened: as §5
Rattus norvegicus [26] = test: Compound (125I labeled) was evaluated for the total radioactivity in stacking gel at 30 min after intravenous administration.; type: functional; procedure, shortened: as §5
Rattus norvegicus [27] = test: Biodistribution in Rat liver after 5 minutes of iv administration; per g of tissue; type: ADME, organism-based; settings: in vivo; procedure, shortened: as §2
Rattus norvegicus [28] = test: Biodistribution in Rat blood after 30 minutes of iv administration; per g of tissue; type: ADME, organism-based; settings: in vivo, 0.5 h; procedure, shortened: as §2
Rattus norvegicus [29] = test: Compound (125I labeled) was evaluated for the total radioactivity in albumin at 30 min after intravenous administration.; type: functional; design: concentration or dose not given beside the values; procedure, shortened: as §5
Rattus norvegicus [30] = test: Biodistribution in Rat lung after 30 minutes of iv administration; type: ADME, organism-based; settings: in vivo, 0.5 h; procedure, shortened: as §2
Rattus norvegicus [31] = test: Biodistribution in Rat liver after 5 minutes of iv administration; type: ADME, organism-based; settings: in vivo; procedure, shortened: as §2
Rattus norvegicus [32] = test: Biodistribution in Rat lung after 24 hours of iv administration; type: ADME, organism-based; settings: in vivo; procedure, shortened: as §2
Rattus norvegicus [33] = test: Biodistribution in Rat lung after 5 minutes of iv administration; type: ADME, organism-based; settings: in vivo; procedure, shortened: as §2
Rattus norvegicus [34] = test: Biodistribution in Rat blood after 24 hours of iv administration; type: ADME, organism-based; settings: in vivo; procedure, shortened: as §2
Rattus norvegicus [35] = test: Biodistribution in Rat blood after 30 minutes of iv administration; type: ADME, organism-based; settings: in vivo, 0.5 h; procedure, shortened: as §2
Rattus norvegicus [36] = test: Biodistribution in Rat blood after 5 minutes of iv administration; type: ADME, organism-based; settings: in vivo; procedure, shortened: as §2
Rattus norvegicus [37] = test: Biodistribution in Rat heart after 24 hours of iv administration; type: ADME, organism-based; settings: in vivo; procedure, shortened: as §2
Rattus norvegicus [38] = test: Biodistribution in Rat heart after 30 minutes of iv administration; type: ADME, organism-based; settings: in vivo, 0.5 h; procedure, shortened: as §2
Rattus norvegicus [39] = test: Biodistribution in Rat heart after 5 minutes of iv administration; type: ADME, organism-based; settings: in vivo; procedure, shortened: as §2
Rattus norvegicus [40] = test: Biodistribution in Rat liver after 24 hours of iv administration; type: ADME, organism-based; settings: in vivo; procedure, shortened: as §2
Rattus norvegicus [41] = test: (§6) Biodistribution in Rat liver after 30 minutes of iv administration; type: ADME, organism-based; settings: in vivo, 0.5 h; procedure, shortened: as §2
Rattus norvegicus [42] = test: as §6; type: ADME, organism-based; settings: in vivo, 0.5 h; procedure, shortened: as §2; remark: listed apart in the source
Rattus norvegicus [43] = test: Compound (125I labeled)was evaluated for the total radioactivity in stacking gel 5 min after intravenous administration.; type: functional; procedure, shortened: as §5

SMILES	Extracted (Rattus norvegicus [12])	Parent compound (Rattus norvegicus [12])	Extracted (Rattus norvegicus [13])	Parent compound (Rattus norvegicus [13])	Extracted (Rattus norvegicus [14])	Parent compound (Rattus norvegicus [14])	Extracted (Rattus norvegicus [15])	Parent compound (Rattus norvegicus [15])	Radioactivity (Rattus norvegicus [16])	Radioactivity (Rattus norvegicus [17])	Radioactivity (Rattus norvegicus [18])	Total radioactivity (Rattus norvegicus [19])	Total radioactivity (Rattus norvegicus [20])	Total radioactivity (Rattus norvegicus [21])	Total radioactivity (Rattus norvegicus [22])	Total radioactivity (Rattus norvegicus [23])	Total radioactivity (Rattus norvegicus [24])	Total radioactivity (Rattus norvegicus [25])	Total radioactivity (Rattus norvegicus [26])	Total radioactivity (Rattus norvegicus [29])	further results
CCCCCCCCCCCCCCCC(=O)OC(COC(=O)C(CC)Cc1c(I)cc(I)c(N)c1I)COC(=O)C(CC)Cc1c(I)cc(I)c(N)c1I (configuration not stated)	82.1%	77.4%	88.4%	86%	93.9%	91.7%	86%	82.6%	52.1	30.2	18.4	3.2%	0.1% and 0.3%	55.1%	59.7%	35.4%	29.7%	6.2%	6.8%	3.4%	Biodistribution (Rattus norvegicus [1]): 4.54%; Biodistribution (Rattus norvegicus [2]): 0.33%; Biodistribution (Rattus norvegicus [3]): 1.1%; Biodistribution (Rattus norvegicus [4]): 1.49%; Biodistribution (Rattus norvegicus [5]): 0.54%; Biodistribution (Rattus norvegicus [6]): 7.44%; Biodistribution (Rattus norvegicus [7]): 0.21%; Biodistribution (Rattus norvegicus [8]): 0.66%; Biodistribution (Rattus norvegicus [9]): 0.87%; Biodistribution (Rattus norvegicus [10]): 0.26% and 0.33%; Biodistribution (Rattus norvegicus [11]): 4.54%; Biodistribution (Rattus norvegicus [27]): 0.84% and 2.9%; Biodistribution (Rattus norvegicus [28]): 5.17%
CCC(Cc1c(I)cc(I)c(N)c1I)C(=O)OCC(COC(=O)C(CC)Cc1c(I)cc(I)c(N)c1I)OC(=O)C(CC)Cc1c(I)cc(I)c(N)c1I (configuration not stated)	83.4%	75.1%	89%	92.9%	91.7%	92.3%	90.5%	89.1%	66.8	26	22.4	2.9%	0.3% and 1.9%	48.2%	55.8%	33.4%	27%	–	9.9%	5.3%	Biodistribution (Rattus norvegicus [30]): 0.67%; Biodistribution (Rattus norvegicus [31]): 0.87% and 3.57%; Biodistribution (Rattus norvegicus [32]): 0.58%; Biodistribution (Rattus norvegicus [33]): 1.49%; Biodistribution (Rattus norvegicus [34]): 0.14%; Biodistribution (Rattus norvegicus [35]): 3.31%; Biodistribution (Rattus norvegicus [36]): 6.95%; Biodistribution (Rattus norvegicus [37]): 0.1%; Biodistribution (Rattus norvegicus [38]): 0.39%; Biodistribution (Rattus norvegicus [39]): 0.97%; Biodistribution (Rattus norvegicus [40]): 0.18% and 9.19%; Biodistribution (Rattus norvegicus [41]): 2.79%; Biodistribution (Rattus norvegicus [42]): 2.79%; Total radioactivity (Rattus norvegicus [43]): 15.2%
CCCCCCCCCCCCCCCC(=O)OC(COC(=O)CCCCCCCCCCCc1c(I)cc(I)c(N)c1I)COC(=O)CCCCCCCCCCCc1c(I)cc(I)c(N)c1I	52%	25.3%	64.2%	28.1%	81.7%	44.9%	64.6%	11.3%	7.73	30.7	43.4	14.8%	3.4% and 3.1%	12%	25.7%	8.2%	12.1%	61.6%	8.6%	50.7%	Biodistribution (Rattus norvegicus [30]): 0.73%; Biodistribution (Rattus norvegicus [31]): 0.64% and 5.84%; Biodistribution (Rattus norvegicus [32]): 0.12%; Biodistribution (Rattus norvegicus [33]): 1.38%; Biodistribution (Rattus norvegicus [34]): 0.1%; Biodistribution (Rattus norvegicus [35]): 1.49%; Biodistribution (Rattus norvegicus [36]): 2.74%; Biodistribution (Rattus norvegicus [37]): 0.12%; Biodistribution (Rattus norvegicus [38]): 1.06%; Biodistribution (Rattus norvegicus [39]): 1.43%; Biodistribution (Rattus norvegicus [40]): 0.14% and 1.06%; Biodistribution (Rattus norvegicus [41]): 4.24%; Biodistribution (Rattus norvegicus [42]): 4.24%
CCCCCCCCCCCCCCCC(=O)OC(COC(=O)CCc1c(I)cc(I)c(N)c1I)COC(=O)CCc1c(I)cc(I)c(N)c1I	63.7%	80%	86.2%	94.2%	83.1%	88%	62.9%	90.6%	14.7	38.4	43.1	5%	0.2% and 1.2%	52.8%	36.3%	27.8%	40.6%	14.2%	19%	2.8%	Biodistribution (Rattus norvegicus [1]): 5.82%; Biodistribution (Rattus norvegicus [2]): 0.21%; Biodistribution (Rattus norvegicus [3]): 0.94%; Biodistribution (Rattus norvegicus [4]): 0.75%; Biodistribution (Rattus norvegicus [5]): 0.31%; Biodistribution (Rattus norvegicus [6]): 3.48%; Biodistribution (Rattus norvegicus [7]): 0.42%; Biodistribution (Rattus norvegicus [8]): 0.56%; Biodistribution (Rattus norvegicus [9]): 0.43%; Biodistribution (Rattus norvegicus [10]): 0.29% and 2.19%; Biodistribution (Rattus norvegicus [11]): 5.82%; Biodistribution (Rattus norvegicus [27]): 0.5% and 6.19%; Biodistribution (Rattus norvegicus [28]): 4.25%
